How the values were obtained:
Type in all cases: functional
[1] = tested on: Coptotermes formosanus; assay: Termiticidal activity against Coptotermes formosanus placed on 0.1 % wt/wt compound treated filter paper assessed as termite mortality measured 17 days post compound exposure
Outline: (§1)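 Treated filter paper disks moistened with 100 µL water; 20 C. formosanus workers (third instar or greater) plus 1 soldier per dish from field colonies kept on spruce, ca. 100% RH, 26.6 °C. Daily mortality scored for 3 weeks; cumulative percent mortality from four replicates, each a different colony; water-only controls; ANOVA, protected Fisher LSD (P < 0.05) after arcsine square-root transform.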

[2] = tested on: Coptotermes formosanus; assay: Termiticidal activity against Coptotermes formosanus placed on 0.1 % wt/wt compound treated filter paper assessed as termite mortality measured 21 days post compound exposure; outline: as §1
[3] = tested on: Coptotermes formosanus; assay: Termiticidal activity against Coptotermes formosanus placed on 0.001 % wt/wt compound treated filter paper assessed as termite mortality measured 9 days post compound exposure; outline: as §1
[4] = tested on: Coptotermes formosanus; assay: Termiticidal activity against Coptotermes formosanus placed on 0.5 % wt/wt compound treated filter paper assessed as termite mortality measured 17 days post compound exposure; outline: as §1
[5] = tested on: Coptotermes formosanus; assay: Termiticidal activity against Coptotermes formosanus placed on 0.05 % wt/wt compound treated filter paper assessed as termite mortality measured 17 days post compound exposure; outline: as §1
[6] = tested on: Coptotermes formosanus; assay: Termiticidal activity against Coptotermes formosanus placed on 0.01 % wt/wt compound treated filter paper assessed as termite mortality measured 6 days post compound exposure; outline: as §1
[7] = tested on: Coptotermes formosanus; assay: Termiticidal activity against Coptotermes formosanus placed on 0.1 % wt/wt compound treated filter paper assessed as termite mortality measured 13 days post compound exposure; outline: as §1
[8] = tested on: Coptotermes formosanus; assay: Termiticidal activity against Coptotermes formosanus placed on 0.05 % wt/wt compound treated filter paper assessed as termite mortality measured 6 days post compound exposure; outline: as §1
[9] = tested on: Coptotermes formosanus; assay: Termiticidal activity against Coptotermes formosanus placed on 0.01 % wt/wt compound treated filter paper assessed as termite mortality measured 13 days post compound exposure; outline: as §1
[10] = tested on: Coptotermes formosanus; assay: Termiticidal activity against Coptotermes formosanus placed on 0.5 % wt/wt compound treated filter paper assessed as termite mortality measured 9 days post compound exposure; outline: as §1
[11] = tested on: Coptotermes formosanus; assay: Antifeedant activity against Coptotermes formosanus placed on 0.5 % wt/wt compound treated filter paper assessed as filter paper consumption measured 21 days post compound exposure (reference value: 54.4 +/- 20.7 mg)
[12] = tested on: Coptotermes formosanus; assay: Termiticidal activity against Coptotermes formosanus placed on 1 % wt/wt compound treated filter paper assessed as termite mortality measured 21 days post compound exposure
[13] = tested on: Coptotermes formosanus; assay: Termiticidal activity against Coptotermes formosanus placed on 0.1 % wt/wt compound treated filter paper assessed as termite mortality measured 11 days post compound exposure; outline: as §1
[14] = tested on: Coptotermes formosanus; assay: Termiticidal activity against Coptotermes formosanus placed on 0.05 % wt/wt compound treated filter paper assessed as termite mortality measured 9 days post compound exposure; outline: as §1
[15] = tested on: Coptotermes formosanus; assay: Termiticidal activity against Coptotermes formosanus placed on 0.001 % wt/wt compound treated filter paper assessed as termite mortality measured 13 days post compound exposure; outline: as §1
[16] = tested on: Coptotermes formosanus; assay: Termiticidal activity against Coptotermes formosanus placed on 0.05 % wt/wt compound treated filter paper assessed as termite mortality measured 13 days post compound exposure; outline: as §1
[17] = tested on: Coptotermes formosanus; assay: Antifeedant activity against Coptotermes formosanus placed on 0.01 % wt/wt compound treated filter paper assessed as filter paper consumption measured 21 days post compound exposure
[18] = tested on: Coptotermes formosanus; assay: Termiticidal activity against Coptotermes formosanus placed on 0.01 % wt/wt compound treated filter paper assessed as termite mortality measured 11 days post compound exposure; outline: as §1
[19] = tested on: Coptotermes formosanus; assay: Termiticidal activity against Coptotermes formosanus placed on 0.5 % wt/wt compound treated filter paper assessed as termite mortality measured 13 days post compound exposure; outline: as §1
[20] = tested on: Coptotermes formosanus; assay: Termiticidal activity against Coptotermes formosanus placed on 0.001 % wt/wt compound treated filter paper assessed as termite mortality measured 21 days post compound exposure; outline: as §1
[21] = tested on: Coptotermes formosanus; assay: Termiticidal activity against Coptotermes formosanus placed on 0.5 % wt/wt compound treated filter paper assessed as termite mortality measured 21 days post compound exposure; outline: as §1
[22] = tested on: Coptotermes formosanus; assay: Termiticidal activity against Coptotermes formosanus placed on 0.05 % wt/wt compound treated filter paper assessed as termite mortality measured 21 days post compound exposure; outline: as §1
[23] = tested on: Coptotermes formosanus; assay: Termiticidal activity against Coptotermes formosanus placed on 0.01 % wt/wt compound treated filter paper assessed as termite mortality measured 21 days post compound exposure; outline: as §1
[24] = tested on: Coptotermes formosanus; assay: Antifeedant activity against Coptotermes formosanus placed on 0.1 % wt/wt compound treated filter paper assessed as filter paper consumption measured 21 days post compound exposure (reference value: 54.4 +/- 20.7 mg)
[25] = tested on: Coptotermes formosanus; assay: Termiticidal activity against Coptotermes formosanus placed on 0.001 % wt/wt compound treated filter paper assessed as termite mortality measured 6 days post compound exposure; outline: as §1
[26] = tested on: Coptotermes formosanus; assay: Termiticidal activity against Coptotermes formosanus placed on 1 % wt/wt compound treated filter paper assessed as termite mortality measured 3 days post compound exposure
[27] = tested on: Coptotermes formosanus; assay: Antifeedant activity against Coptotermes formosanus placed on 0.001 % wt/wt compound treated filter paper assessed as filter paper consumption measured 21 days post compound exposure
[28] = tested on: Coptotermes formosanus; assay: Termiticidal activity against Coptotermes formosanus placed on 0.05 % wt/wt compound treated filter paper assessed as termite mortality measured 11 days post compound exposure; outline: as §1
[29] = tested on: Coptotermes formosanus; assay: Antifeedant activity against Coptotermes formosanus placed on 1 % wt/wt compound treated filter paper assessed as filter paper consumption measured 21 days post compound exposure (reference value: 85 +/- 15.1 mg)
[30] = tested on: Coptotermes formosanus; assay: Termiticidal activity against Coptotermes formosanus placed on 0.01 % wt/wt compound treated filter paper assessed as termite mortality measured 17 days post compound exposure; outline: as §1
[31] = tested on: Coptotermes formosanus; assay: Termiticidal activity against Coptotermes formosanus placed on 0.5 % wt/wt compound treated filter paper assessed as termite mortality measured 11 days post compound exposure; outline: as §1
[32] = tested on: Coptotermes formosanus; assay: Termiticidal activity against Coptotermes formosanus placed on 1 % wt/wt compound treated filter paper assessed as termite mortality measured 11 days post compound exposure
[33] = tested on: Coptotermes formosanus; assay: Antifeedant activity against Coptotermes formosanus placed on 0.05 % wt/wt compound treated filter paper assessed as filter paper consumption measured 21 days post compound exposure
[34] = tested on: Coptotermes formosanus; assay: Termiticidal activity against Coptotermes formosanus placed on 0.5 % wt/wt compound treated filter paper assessed as termite mortality measured 6 days post compound exposure; outline: as §1
[35] = tested on: Coptotermes formosanus; assay: Termiticidal activity against Coptotermes formosanus placed on 0.1 % wt/wt compound treated filter paper assessed as termite mortality measured 9 days post compound exposure; outline: as §1
[36] = tested on: Coptotermes formosanus; assay: Termiticidal activity against Coptotermes formosanus placed on 0.1 % wt/wt compound treated filter paper assessed as termite mortality measured 6 days post compound exposure; outline: as §1
[37] = tested on: Coptotermes formosanus; assay: Termiticidal activity against Coptotermes formosanus placed on 0.001 % wt/wt compound treated filter paper assessed as termite mortality measured 11 days post compound exposure; outline: as §1
[38] = tested on: Coptotermes formosanus; assay: Termiticidal activity against Coptotermes formosanus placed on 0.001 % wt/wt compound treated filter paper assessed as termite mortality measured 17 days post compound exposure; outline: as §1
[39] = tested on: Coptotermes formosanus; assay: Termiticidal activity against Coptotermes formosanus placed on 0.01 % wt/wt compound treated filter paper assessed as termite mortality measured 9 days post compound exposure; outline: as §1

SMILES: CC1=CC(=O)C(C(C)C)=CC1=O [THYMOQUINONE]
- mortality [1]: 8.3%
- mortality [2]: 8.3%
- mortality [3]: 1.7%
- mortality [4]: 11.7%
- mortality [5]: 6.7%
- mortality [6]: 0%
- mortality [7]: 6.7%
- mortality [8]: 0%
- mortality [9]: 5%
- mortality [10]: 6.7%
- Activity [11]: 93.1 mg
- mortality [12]: 100%
- mortality [13]: 1.7%
- mortality [14]: 0%
- mortality [15]: 1.7%
- mortality [16]: 6.7%
- Activity [17]: 75.4 mg
- mortality [18]: 3.3%
- mortality [19]: 10%
- mortality [20]: 5%
- mortality [21]: 18.3%
- mortality [22]: 8.3%
- mortality [23]: 11.7%
- Activity [24]: 83.5 mg
- mortality [25]: 0%
- mortality [26]: 100%
- Activity [27]: 80.6 mg
- mortality [28]: 0%
- Activity [29]: 0 mg
- mortality [30]: 5%
- mortality [31]: 6.7%
- mortality [32]: 100%
- Activity [33]: 74 mg
- mortality [34]: 1.7%
- mortality [35]: 1.7%
- mortality [36]: 0%
- mortality [37]: 1.7%
- mortality [38]: 5%
- mortality [39]: 3.3%
